Laboratory results from ChEMBL document CHEMBL1124098, “N-terminal requirements of small peptide anticoagulants based on hirudin54-65” (J Med Chem, 1988).
Starred links: 1 amine or outer side, 2 acyl side, 3 side chain; linkers in the order of their positions; H or OH if unused. Non-standard residues stand in square brackets, D forms with d. Residues, ends and D or L forms follow the SMILES beside them. *: point of attachment. Hydrocinnamoyl = O=C(CCc1ccccc1)*; Phg = N[C@H](C(=O)O)c1ccccc1; Suc = O=C(CCC(=O)[*:2])[*:1]; X1 = O=C(/C=C/c1ccccc1)*; Bz = O=C(c1ccccc1)*

Assay: In vitro Inhibition of fibrin clot formation relative to a blank control after thrombin addition to plasma in human
Assay type: functional, cell-free
Summary of the method: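 Fasted donor human plasma collected in 0.1% EDTA (final), filter-sterilized, stored at -20 °C. Bovine thrombin (0.2 pmol) preincubated with peptide 10 min at 24 °C. Then 1:10 diluted plasma in NaCl/sodium phosphate was added. Buffer pH 7.4 with 0.1% BSA.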

Molecule	IC50
CC[C@H](C)[C@H](NC(=O)[C@H](CCC(=O)O)NC(=O)[C@H](CCC(=O)O)NC(=O)c1ccccc1)C(=O)N1CCC[C@H]1C(=O)N[C@@H](CCC(=O)O)C(=O)N[C@@H](CCC(=O)O)C(=O)N[C@@H](Cc1ccc(O)cc1)C(=O)N[C@@H](CC(C)C)C(N)=O (Bz-EEIPEEYL-NH2)	> 250 µM
CC[C@H](C)[C@H](NC(=O)[C@H](CCC(=O)O)NC(=O)[C@H](CCC(=O)O)NC(=O)/C=C/c1ccccc1)C(=O)N1CCC[C@H]1C(=O)N[C@@H](CCC(=O)O)C(=O)N[C@@H](CCC(=O)O)C(=O)N[C@@H](Cc1ccc(O)cc1)C(=O)N[C@@H](CC(C)C)C(N)=O (X1-EEIPEEYL-NH2)	> 250 µM
H-FEEIPEEYLQ-OH	34 µM

Next, values leading:

IC50	Molecule
> 250 µM	CC[C@H](C)[C@H](NC(=O)[C@H](CCC(=O)O)NC(=O)[C@H](CCC(=O)O)NC(=O)[C@@H](NC(=O)[C@H](CC(=O)O)NC(=O)CN)c1ccccc1)C(=O)N1CCC[C@H]1C(=O)N[C@@H](CCC(=O)O)C(=O)N[C@@H](CCC(=O)O)C(=O)N[C@@H](Cc1ccc(O)cc1)C(=O)N[C@@H](CC(C)C)C(=O)N[C@@H](CCC(N)=O)C(=O)O (H-GD[Phg]EEIPEEYLQ-OH)
> 250 µM	CC[C@H](C)[C@H](NC(=O)[C@H](CCC(=O)O)NC(=O)[C@H](CCC(=O)O)NC(=O)CCc1ccccc1)C(=O)N1CCC[C@H]1C(=O)N[C@@H](CCC(=O)O)C(=O)N[C@@H](CCC(=O)O)C(=O)N[C@@H](Cc1ccc(O)cc1)C(=O)N[C@@H](CC(C)C)C(N)=O (Hydrocinnamoyl-EEIPEEYL-NH2)
1.7 µM	CC[C@H](C)[C@H](NC(=O)[C@H](CCC(=O)O)NC(=O)[C@H](CCC(=O)O)NC(=O)[C@H](Cc1ccccc1)NC(=O)CCC(=O)O)C(=O)N1CCC[C@H]1C(=O)N[C@@H](CCC(=O)O)C(=O)N[C@@H](CCC(=O)O)C(=O)N[C@@H](Cc1ccc(O)cc1)C(=O)N[C@@H](CC(C)C)C(=O)N[C@@H](CCC(N)=O)C(=O)O (Suc-FEEIPEEYLQ-OH)
